MIC data for twelve compounds are collected here from ChEMBL document CHEMBL1287747, “Highly active antimycobacterial derivatives of benzoxazine” (2010).

Structures are written as SMILES. Converted amounts (≈) assume the structure as drawn.

What all share (format): functional
Experiment [1] has as its system Mycobacterium kansasii. The experiment can be described thus: Antimycobacterial activity against Mycobacterium kansasii CNCTC My 235/80 after 14 days by microdilution method. The note with it: CNCTC My 235/80, 336 h. An outline of the steps:
(§1)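 Strains from the Czech National Collection of Type Cultures, tested by dilution micromethod in Šula semisynthetic medium. Incubated at 37 °C and read at 14 and 21 days. MIC is the lowest concentration inhibiting growth.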

Experiment [2] concerns Mycobacterium kansasii. The experiment can be described thus: Antimycobacterial activity against Mycobacterium kansasii 6509/96 after 14 days by microdilution method. The note with it: 6509/96, 336 h. An outline of the steps: (§2)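 Clinical isolate that, unlike the standard strain, is not isoniazid-resistant. Tested by dilution micromethod in Šula semisynthetic medium, with compounds added in DMSO at final 1000 down to 0.25 µmol/L in twofold steps. Löwenstein-Jensen plate used as inoculum sterility and growth control. Incubated at 37 °C and read at 14 and 21 days. MIC is the lowest concentration inhibiting growth.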
(In general: In broth dilution the organism is exposed to a series of concentrations in liquid medium.)

Experiment [3] has as its system Mycobacterium avium. Nature of the experiment: Antimycobacterial activity against Mycobacterium avium CNCTC My 330/88 after 21 days by microdilution method. As to conditions: CNCTC My 330/88, 504 h. An outline of the steps: as §1
In experiment [4] the test system is Mycobacterium tuberculosis. The experiment can be described thus: Antimycobacterial activity against Mycobacterium tuberculosis CNCTC My 331/88 after 14 days by microdilution method. As to conditions: CNCTC My 331/88, 336 h. An outline of the steps: as §1
The test system of experiment [5] is Mycobacterium kansasii. Nature of the experiment: Antimycobacterial activity against Mycobacterium kansasii 6509/96 after 21 days by microdilution method. As to conditions: 6509/96, 504 h. An outline of the steps:
as §2

Experiment [6] deals with Mycobacterium tuberculosis. The experiment can be described thus: Antimycobacterial activity against Mycobacterium tuberculosis CNCTC My 331/88 after 21 days by microdilution method. The note with it: CNCTC My 331/88, 504 h. An outline of the steps:
as §1

Experiment [7] deals with Mycobacterium kansasii. The experiment can be described thus: Antimycobacterial activity against Mycobacterium kansasii CNCTC My 235/80 after 21 days by microdilution method. The note with it: CNCTC My 235/80, 504 h. A digest of the protocol:
as §1

Experiment [8] deals with Mycobacterium avium. The experiment can be described thus: Antimycobacterial activity against Mycobacterium avium CNCTC My 330/88 after 14 days by microdilution method. The note with it: CNCTC My 330/88, 336 h. A digest of the protocol:
as §1

As to `CC(C)c1ccc(-n2c(=S)oc3ccc(Cl)cc3c2=S)cc1`, the MIC – broadly, the lowest concentration that inhibits growth of the organism – amounted to 8 µM (≈ 2.78 µg/mL) in experiment [1]; 1 µM (≈ 0.348 µg/mL) in experiment [2]; 125 µM (≈ 43.5 µg/mL) in experiment [3]; 0.5 µM (≈ 0.174 µg/mL) in experiment [4]; 2 µM (≈ 0.696 µg/mL) in experiment [5]; 1 µM (≈ 0.348 µg/mL) in experiment [6]. Moreover, the MIC in experiment [7] was determined as 16 µM (≈ 5.57 µg/mL); in experiment [8], 32 µM (≈ 11.1 µg/mL).

Consider `CCc1ccc(-n2c(=S)oc3cc(Cl)ccc3c2=S)cc1`, for which the minimum inhibitory concentration (MIC) in experiment [1] worked out at 8 µM (≈ 2.67 µg/mL); in experiment [2], 8 µM (≈ 2.67 µg/mL); in experiment [3] it was 8 µM (≈ 2.67 µg/mL); in experiment [4], 0.5 µM (≈ 0.167 µg/mL); in experiment [5], 16 µM (≈ 5.34 µg/mL); in experiment [6], 0.5 µM (≈ 0.167 µg/mL). Further, the MIC in experiment [7] came to 16 µM (≈ 5.34 µg/mL); in experiment [8] it was 4 µM (≈ 1.34 µg/mL).

On to `CCc1ccc(-n2c(=O)oc3ccc(Br)cc3c2=S)cc1`, for which the MIC in experiment [1] came out at 8 µM (≈ 2.9 µg/mL); in experiment [2], 4 µM (≈ 1.45 µg/mL); in experiment [3] it was 32 µM (≈ 11.6 µg/mL); in experiment [4], 0.5 µM (≈ 0.181 µg/mL); in experiment [5] it was 8 µM (≈ 2.9 µg/mL); in experiment [6] it was 0.5 µM (≈ 0.181 µg/mL). Besides, the MIC was 16 µM (≈ 5.8 µg/mL) in experiment [7] and 32 µM (≈ 11.6 µg/mL) in experiment [8].

As to `CCC(C)c1ccc(-n2c(=S)oc3ccc(F)cc3c2=S)cc1` (stereo unspecified), the MIC in experiment [1] stood at 2 µM (≈ 0.691 µg/mL); in experiment [2], 2 µM (≈ 0.691 µg/mL); in experiment [3], 1 µM (≈ 0.345 µg/mL); in experiment [4], 0.25 µM (≈ 0.0864 µg/mL); in experiment [5], 4 µM (≈ 1.38 µg/mL); in experiment [6], 0.25 µM (≈ 0.0864 µg/mL). Also, the minimal inhibitory concentration (MIC) in experiment [7] was determined as 4 µM (≈ 1.38 µg/mL); in experiment [8] it was 0.5 µM (≈ 0.173 µg/mL).

`CCC(C)c1ccc(-n2c(=S)oc3cc(C)ccc3c2=S)cc1` (stereo unspecified): the minimal inhibitory concentration (MIC) in experiment [1] is 2 µM (≈ 0.683 µg/mL); in experiment [2] it was 0.5 µM (≈ 0.171 µg/mL); in experiment [3] it was 0.5 µM (≈ 0.171 µg/mL); in experiment [4], 0.25 µM (≈ 0.0854 µg/mL); in experiment [5], 1 µM (≈ 0.342 µg/mL); in experiment [6], 0.5 µM (≈ 0.171 µg/mL). Moreover, the MIC in experiment [7] is 2 µM (≈ 0.683 µg/mL); in experiment [8] it was 0.25 µM (≈ 0.0854 µg/mL).

As to `CC(C)(C)c1ccc(-n2c(=O)oc3cc(Cl)ccc3c2=O)cc1`, the MIC in experiment [1] worked out at 8 µM (≈ 2.64 µg/mL); in experiment [2] it was 8 µM (≈ 2.64 µg/mL); in experiment [3] it was 8 µM (≈ 2.64 µg/mL); in experiment [4] it was 4 µM (≈ 1.32 µg/mL); in experiment [5], 8 µM (≈ 2.64 µg/mL); in experiment [6] it was 4 µM (≈ 1.32 µg/mL). Further, the results for the MIC in experiment [7] and in experiment [8] were 16 µM (≈ 5.28 µg/mL) and 4 µM (≈ 1.32 µg/mL), respectively.

`Cc1ccc2c(=S)n(-c3ccc(C(C)C)cc3)c(=O)oc2c1`: the MIC in experiment [1] turned out to be 2 µM (≈ 0.623 µg/mL); in experiment [2], 1 µM (≈ 0.311 µg/mL); in experiment [3], 1 µM (≈ 0.311 µg/mL); in experiment [4], 0.25 µM (≈ 0.0779 µg/mL); in experiment [5] it was 2 µM (≈ 0.623 µg/mL); in experiment [6], 0.5 µM (≈ 0.156 µg/mL). Besides, the values for the MIC in experiment [7] and in experiment [8] were 4 µM (≈ 1.25 µg/mL) and 0.5 µM (≈ 0.156 µg/mL), respectively.

On to `CC(C)(C)c1ccc(-n2c(=O)oc3ccc(Cl)cc3c2=O)cc1`, for which the minimal inhibitory concentration (MIC) is 8 µM (≈ 2.64 µg/mL) in experiment [1]; 8 µM (≈ 2.64 µg/mL) in experiment [2]; 32 µM (≈ 10.6 µg/mL) in experiment [3]; 8 µM (≈ 2.64 µg/mL) in experiment [4]; 8 µM (≈ 2.64 µg/mL) in experiment [5]; 16 µM (≈ 5.28 µg/mL) in experiment [6]. Besides, the MIC in experiment [7] and in experiment [8] was 16 µM (≈ 5.28 µg/mL) in each case.

For `CCC(C)c1ccc(-n2c(=O)oc3cc(Cl)ccc3c2=O)cc1` (stereo unspecified), the MIC in experiment [1] was 8 µM (≈ 2.64 µg/mL); in experiment [2], 8 µM (≈ 2.64 µg/mL); in experiment [3] it was 8 µM (≈ 2.64 µg/mL); in experiment [4], 4 µM (≈ 1.32 µg/mL); in experiment [5] it was 8 µM (≈ 2.64 µg/mL); in experiment [6], 4 µM (≈ 1.32 µg/mL). For the same compound, the MIC in experiment [7] and in experiment [8] was 8 µM (≈ 2.64 µg/mL) in each case.

Turning to `Cc1ccc2c(=S)n(-c3ccc(C(C)(C)C)cc3)c(=S)oc2c1`, the MIC in experiment [1] came to 2 µM (≈ 0.683 µg/mL); in experiment [2], 1 µM (≈ 0.342 µg/mL); in experiment [3], 1 µM (≈ 0.342 µg/mL); in experiment [4] it was 0.25 µM (≈ 0.0854 µg/mL); in experiment [5], 2 µM (≈ 0.683 µg/mL); in experiment [6] it was 0.5 µM (≈ 0.171 µg/mL). Further, the MIC in experiment [7] worked out at 2 µM (≈ 0.683 µg/mL); in experiment [8], 0.5 µM (≈ 0.171 µg/mL).

On to `CCC(C)c1ccc(-n2c(=O)oc3ccc(Br)cc3c2=O)cc1` (stereo unspecified), for which the minimum inhibitory concentration (MIC) in experiment [1] is 8 µM (≈ 2.99 µg/mL); in experiment [2], 8 µM (≈ 2.99 µg/mL); in experiment [3], 32 µM (≈ 12 µg/mL); in experiment [4], 4 µM (≈ 1.5 µg/mL); in experiment [5], 16 µM (≈ 5.99 µg/mL); in experiment [6], 8 µM (≈ 2.99 µg/mL). Moreover, the MIC in experiment [7] was 8 µM (≈ 2.99 µg/mL); in experiment [8], 16 µM (≈ 5.99 µg/mL).

As to `CC(C)c1ccc(-n2c(=S)oc3ccc(F)cc3c2=S)cc1`, the minimal inhibitory concentration (MIC) turned out to be 4 µM (≈ 1.33 µg/mL) in experiment [1]; 2 µM (≈ 0.663 µg/mL) in experiment [2]; 1 µM (≈ 0.331 µg/mL) in experiment [3]; 0.25 µM (≈ 0.0829 µg/mL) in experiment [4]; 4 µM (≈ 1.33 µg/mL) in experiment [5]; 0.5 µM (≈ 0.166 µg/mL) in experiment [6]. The MIC came out at 8 µM (≈ 2.65 µg/mL) in experiment [7] and 0.5 µM (≈ 0.166 µg/mL) in experiment [8].
